Published values collected from several papers.
Target: Dual specificity tyrosine-phosphorylation-regulated kinase 2 (DYRK2, Homo sapiens, UniProt Q92630)
Read-out: enzyme activity
Action: inhibitor
Residues used in one study (Q92630 1-601): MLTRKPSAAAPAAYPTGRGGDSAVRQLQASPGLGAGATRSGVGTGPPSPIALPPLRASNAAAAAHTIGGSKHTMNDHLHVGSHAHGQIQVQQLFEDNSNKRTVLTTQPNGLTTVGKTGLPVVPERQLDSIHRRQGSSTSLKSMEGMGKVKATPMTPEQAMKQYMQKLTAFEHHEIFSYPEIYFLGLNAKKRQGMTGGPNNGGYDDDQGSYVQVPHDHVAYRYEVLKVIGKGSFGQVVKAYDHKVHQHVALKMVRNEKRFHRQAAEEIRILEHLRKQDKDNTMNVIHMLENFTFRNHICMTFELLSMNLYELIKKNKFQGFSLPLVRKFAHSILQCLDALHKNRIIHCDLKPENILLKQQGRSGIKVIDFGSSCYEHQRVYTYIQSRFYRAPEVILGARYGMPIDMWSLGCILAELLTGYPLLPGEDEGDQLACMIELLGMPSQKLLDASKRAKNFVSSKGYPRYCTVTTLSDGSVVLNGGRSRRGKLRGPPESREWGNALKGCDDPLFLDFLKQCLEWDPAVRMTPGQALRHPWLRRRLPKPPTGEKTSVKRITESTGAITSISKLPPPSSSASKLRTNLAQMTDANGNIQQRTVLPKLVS

Structure (SMILES) | method | tested at | remaining activity [%]
CC(C)(C)C(=O)c1sc(NC2CCCCC2)nc1N | – | 10 µM | 90
Cn1c(=O)n(-c2ccc(C(C)(C)C#N)cc2)c2c3cc(-c4cnc5ccccc5c4)ccc3ncc21 | – | 10 µM | 79
COc1cc(Nc2cnc(C#N)c(O[C@H](C)CN(C)C)n2)ncc1-c1cnn(C)c1 | radiometric | 10 µM | 100
CC(C)(O)[C@H]1CC[C@H](Nc2ccc3ncc(-c4cccc(C(F)(F)F)c4)n3n2)CC1 | – | 1 µM | 59.7
O=C(O)c1ccc2c(c1)nc(Nc1ccc3ccccc3c1)c1ccncc12 | radiometric | 1 µM | 18
CCN(CC)c1ccc(C2=NNC(=O)CC2C)cc1[N+](=O)[O-] (stereo not shown) | – | 10 µM | 100
CCCOc1ccc(OC)c(F)c1C(=O)c1ccc(C(=O)N[C@@H]2CNC[C@H]2NC(=O)c2ccc3[nH]ncc3c2)cc1 | – | 10 µM | 92
N#Cc1cccc(Nc2nc3cc(C(=O)O)ccc3c3cnccc23)c1 | radiometric | 1 µM | 11
O=C(Nc1cnn(-c2csc(C(=O)NC3COC3)c2)c1)Nc1ccccc1Cl | – | 5 µM | 88.2
O=C(O)c1ccc2c(c1)nc(Nc1ccccc1)c1ccncc12 | radiometric | 1 µM | 45
COc1cc(Cl)c(C(=O)N[C@@H](CN[C@H]2CC[C@@H](N)CC2)Cc2ccc(C#N)cc2)cc1-c1ccc(CN[C@H](C)c2ccc(C)cc2)o1 | – | 1 µM | 98
O=C(O)c1ccc2c(c1)nc(NCCc1ccccc1)c1ccncc12 | radiometric | 1 µM | 9
Cc1ccc(C(=O)Nc2ccc(CN3CCN(C)CC3)c(C(F)(F)F)c2)cc1C#Cc1cnc2cccnn12 | – | 23.5 nM | 80
